Experimental data reported in ChEMBL document CHEMBL1126734, “Synthesis of phosphocholine and quaternary amine ether lipids and evaluation of in vitro antineoplastic activity” (1993).

Columns and labels:
HL-60 [1] = test: Trypan blue exclusion assay (TB) was carried out for 48 h and the in vitro ID50 value was evaluated in the HL-60 leukemic cell system (n=3); assay type: functional; settings: Homo sapiens, HL-60, 48 h; read-out: ID50 (the source's name)
How it was run: (§1)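 HL-60 human promyelocytic leukemia cells were grown in suspension in RPMI 1640 with 10% heat-inactivated FBS, penicillin/streptomycin, 2 mM L-glutamine and 0.22% NaHCO3 at 37 °C under 5% CO2. Cells at 5 × 10^5/mL were exposed to various inhibitor concentrations diluted from ethanol stocks into medium for 48 h. Trypan blue in PBS was then added and viable cells were counted by hemocytometer. Triplicate determinations; values in μM.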

HL-60 [2] = test: Standard thymidine incorporation assay (TdR) was carried out for 48 hr and involved a 24-h pulse of [3H]- thymidine (n=5) and ID50 value was evaluated; assay type: functional; settings: Homo sapiens, read-out: ID50 (the source's name)
How it was run: (§2)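 HL-60 human promyelocytic leukemia cells in RPMI 1640 with 10% heat-inactivated FBS, 37 °C, 5% CO2. Log-phase cells seeded at 5 × 10^4/well with inhibitor dilutions from ethanol stocks (1 or 10 mg/mL). At 24 h, pulsed with 1.0 μCi [methyl-3H]thymidine (6.7 Ci/mmol) for a further 24 h. Harvested onto glass fiber filters and counted by liquid scintillation as % of control. Quadruplicate determinations. Values in μM.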

HL-60 [3] = test: Standard thymidine incorporation assay (TdR) was carried out for 48 hr with an 8 hr pulse of [3H]- thymidine (TdR8) (n=6) and ID50 value was evaluated; assay type: functional; settings: Homo sapiens, read-out: ID50 (the source's name)
How it was run: (§3)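 HL-60 leukemia suspension cultures grown in RPMI 1640/10% FBS at 37 °C, 5% CO2. Cells seeded at 5 × 10^4/well with inhibitors diluted from ethanol stocks. 48-h exposure, with 1.0 μCi [methyl-3H]thymidine (6.7 Ci/mmol) added for the last 8 h. Filter-harvested cells counted by liquid scintillation, uptake expressed as percent of control. Quadruplicate determinations. Results in μM.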

HL-60 [4] = test: Standard thymidine incorporation assay (TdR) was carried out for 48 hr and involved a 24-h pulse of [3H]- thymidine (n=1) and ID50 value was evaluated; assay type: functional; settings: Homo sapiens, read-out: ID50 (the source's name); how it was run: as §2
HL-60 [5] = test: Trypan blue exclusion assay (TB) was carried out for 48 hr and the in vitro ID50 value was evaluated in the HL-60 leukemic cell system (n=1); assay type: functional, Homo sapiens; settings: Homo sapiens, HL-60, 48 h; read-out: ID50 (the source's name); how it was run: as §1
HL-60 [6] = test: Standard thymidine incorporation assay (TdR) was carried out for 48 hr with an 8 hr pulse of [3H]- thymidine (TdR8) (n=3) and ID50 value was evaluated; assay type: functional; settings: Homo sapiens, read-out: ID50 (the source's name); how it was run: as §3
HL-60 [7] = test: Trypan blue exclusion assay (TB) was carried out for 48 hr and the in vitro ID50 value was evaluated in the HL-60 leukemic cell system (n=4); assay type: functional; settings: Homo sapiens, HL-60, 48 h; read-out: ID50 (the source's name); how it was run: as §1
HL-60 [8] = test: Standard thymidine incorporation assay (TdR) was carried out for 48 hr and involved a 24-h pulse of [3H]- thymidine (n=2) and ID50 value was evaluated; assay type: functional; settings: Homo sapiens, read-out: ID50 (the source's name); how it was run: as §2
HL-60 [9] = test: Trypan blue exclusion assay (TB) was carried out for 48 hr and the in vitro ID50 value was evaluated in the HL-60 leukemic cell system (n=2); assay type: functional; settings: Homo sapiens, HL-60, 48 h; read-out: ID50 (the source's name); how it was run: as §1
HL-60 [10] = test: Standard thymidine incorporation assay (TdR) was carried out for 48 hr with an 8 hr pulse of [3H]- thymidine (TdR8) (n=4) and ID50 value was evaluated; assay type: functional; settings: Homo sapiens, read-out: ID50 (the source's name); how it was run: as §3
HL-60 [11] = test: Standard thymidine incorporation assay (TdR) was carried out for 48 hr and involved a 24-h pulse of [3H]- thymidine (n=3) and ID50 value was evaluated; assay type: functional; settings: Homo sapiens, read-out: ID50 (the source's name); how it was run: as §2
HL-60 [12] = test: Standard thymidine incorporation assay (TdR) was carried out for 48 h and involved a 24-h pulse of [3H]- thymidine (n=6) and ID50 value was evaluated; assay type: functional; settings: Homo sapiens, read-out: ID50 (the source's name); how it was run: as §2
HL-60 [13] = test: Trypan blue exclusion assay (TB) was carried out for 48 hr and the in vitro ID50 value was evaluated in the HL-60 leukemic cell system (n=9); assay type: functional; settings: Homo sapiens, HL-60, 48 h; read-out: ID50 (the source's name); how it was run: as §1
HL-60 [14] = test: Standard thymidine incorporation assay (TdR) was carried out for 48 hr with an 8 hr pulse of [3H]- thymidine (TdR8) (n=7) and ID50 value was evaluated; assay type: functional; settings: Homo sapiens, read-out: ID50 (the source's name); how it was run: as §3
HL-60 [15] = test: Standard thymidine incorporation assay (TdR) was carried out for 48 hr with an 8 hr pulse of [3H]- thymidine (TdR8) (n=1) and ID50 value was evaluated; assay type: functional; settings: Homo sapiens, read-out: ID50 (the source's name); how it was run: as §3

## CCCCCCCCCCCCCCCCSCC(C[N+](C)(C)CC(O)CO)OC (configuration not stated)
HL-60 [1]
  IC50: 3.62 µM
HL-60 [2]
  IC50: 3.05 µM
HL-60 [3]
  IC50: 1.9 µM

## CCCCCCCCCCCCCCCCSCCOP(=O)([O-])OCC[N+](C)(C)C
HL-60 [4]
  IC50: 5.16 µM
HL-60 [5]
  IC50: 4.15 µM

## CCCCCCCCCCCCCCCCSCC(C[N+](C)(C)CCO)OC (configuration not stated)
HL-60 [2]
  IC50: 4.34 µM
HL-60 [6]
  IC50: 3.37 µM
HL-60 [7]
  IC50: 3.86 µM

## CCCCCCCCCCCCCCCCOCC(COP(=O)(O)OCCNC(C)C)OCC (configuration not stated)
HL-60 [5]
  IC50: 4.7 µM

## CCCCCCCCCCCCCCCCCC(=O)NCCOP(=O)([O-])OCC[N+](C)(C)C
HL-60 [8]
  IC50: 7.02 µM
HL-60 [9]
  IC50: 4.56 µM
HL-60 [10]
  IC50: 5.73 µM

## CCCCCCCCCCCCCCCCOCC(COP(=O)([O-])OCC[n+]1ccccc1)OCC (configuration not stated)
HL-60 [11]
  IC50: 2.56 µM
HL-60 [5]
  IC50: 2.64 µM

## CCCCCCCCCCCCCCCCCCSCC(C[N+](C)(C)CCCO)OC (configuration not stated)
HL-60 [12]
  IC50: 3.51 µM
HL-60 [13]
  IC50: 2.93 µM
HL-60 [14]
  IC50: 2.46 µM

## CCCCCCCCCCCCCCCCCCCC(=O)NCC(COP(=O)([O-])OCC[N+](C)(C)C)OCC (configuration not stated)
HL-60 [1]
  IC50: 3.17 µM
HL-60 [8]
  IC50: 3.39 µM
HL-60 [10]
  IC50: 2.71 µM

## CCCCCCCCCCCCCCCCOCC(COCCCC[N+](C)(C)CCCO)OC (configuration not stated)
HL-60 [1]
  IC50: 1.83 µM
HL-60 [8]
  IC50: 1.98 µM
HL-60 [10]
  IC50: 1.21 µM

## CCCCCCCCCCCCSCC(C[N+](C)(C)C)OC (configuration not stated)
HL-60 [4]
  IC50: 2.26 µM

## CCCCCCCCCCCCCCCCSCC(C[N+]1(C)CCCC1)OCC (configuration not stated)
HL-60 [4]
  IC50: 2.09 µM
HL-60 [15]
  IC50: 1.9 µM

## CCCCCCCCCCCCCCCCCC(=O)N(C)CC(COP(=O)([O-])OCC[N+](C)(C)C)OC (configuration not stated)
HL-60 [1]
  IC50: 3.97 µM
HL-60 [8]
  IC50: 4.02 µM
HL-60 [10]
  IC50: 3.44 µM

## CCCCCCCCCCCCCCCCCCSCC(C)(COP(=O)([O-])OCC[N+](C)(C)C)OCC (configuration not stated)
HL-60 [9]
  IC50: 3.83 µM

## CCCCCCCCCCCCCCCCCC(=O)NCCCOP(=O)([O-])OCC[n+]1ccccc1
HL-60 [1]
  IC50: 4.16 µM
HL-60 [11]
  IC50: 4.33 µM

## CCCCCCCCCCCCCCC(CSCC(COP(=O)([O-])OCC[N+](C)(C)C)OCC)OC (configuration not stated)
HL-60 [1]
  IC50: 3.39 µM
HL-60 [8]
  IC50: 2.47 µM

## CCCCCCCCCCCCCCCCCC(=O)NCCCOP(=O)([O-])OCC[N+](C)(C)C
HL-60 [1]
  IC50: 5.48 µM
HL-60 [11]
  IC50: 6.08 µM

## CCCCCCCCCCCCCCCCOCC(COP(=O)([O-])OCC[N+](C)(C)C)(OC)OC
HL-60 [5]
  IC50: 3.38 µM

## CCCCCCC(=O)CCCCCCCCCOCC(COP(=O)([O-])OCC[N+](C)(C)C)OCC (configuration not stated)
HL-60 [8]
  IC50: 21.9 µM
HL-60 [9]
  IC50: 13 µM

## CCCCCCCCCCCCCCCCCCOCC(COP(=O)([O-])OCC[N+](C)(C)Cc1ccccc1)OCC (configuration not stated)
HL-60 [5]
  IC50: 3.65 µM

## CCCCCCCCCCCCCCCCSCC(COP(=O)([O-])OCC[N+](C)(C)C)OCCC (configuration not stated)
HL-60 [1]
  IC50: 2.73 µM
HL-60 [8]
  IC50: 2.19 µM
